The subject of one assay is KB. Put plainly: Antiproliferative activity against human KB cells after 72 hrs by SRB assay. The format is functional. The essentials:
(§1)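 Cells fixed in situ with 10% TCA at time of drug addition as time-zero reference. Drug exposure 72 h after attachment, then 10% TCA fixation and 0.4% SRB in 1% HOAc for 10 min. Unbound dye washed off with 1% HOAc, bound dye dissolved in 10 mM trizma base, absorbance read at 515 nm. GI50 is the concentration halving net protein increase relative to control.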

A further assay concerns DU-145. Put plainly: Antiproliferative activity against human DU145 cells after 72 hrs by SRB assay. The format is functional. The conditions noted are these: DU-145, 72 h. The essentials: as §1
The test system of assay [1] is A549. Nature of the assay: Antiproliferative activity against human A549 cells after 72 hrs by SRB assay. The format is functional. The conditions noted are these: A549, 72 h. The procedure, abridged: as §1
Assay [2] can be described thus: Antiproliferative activity against human KBVIN cells after 72 hrs by SRB assay. The class given is functional. The procedure, abridged:
as §1

Assay [3] relates to A549. Put plainly: Induction of cell cycle arrest in human A549 cells assessed as S phase cells at 1 mg after 48 hrs by FACS-based flow cytometry (reference value: 66.74%). The class given is functional.
The subject of assay [4] is A549. Put plainly: Induction of cell cycle arrest in human A549 cells assessed as G0/G1 phase cells at 1 mg after 48 hrs by FACS-based flow cytometry (reference value: 26.9%). The format is functional.
The test system of assay [5] is A549. Put plainly: Induction of cell cycle arrest in human A549 cells assessed as G0/G1 phase cells at 5 mg after 48 hrs by FACS-based flow cytometry (reference value: 26.9%). The class given is functional.
The test system of assay [6] is A549. Nature of the assay: Induction of cell cycle arrest in human A549 cells assessed as G2/M phase cells at 5 mg after 48 hrs by FACS-based flow cytometry (reference value: 6.36%). The format is functional.
Assay [7] deals with A549. Put plainly: Induction of cell cycle arrest in human A549 cells assessed as G0/G1 phase cells at 10 mg after 48 hrs by FACS-based flow cytometry (reference value: 26.9%). The class given is functional.
Assay [8] deals with A549. Put plainly: Induction of cell cycle arrest in human A549 cells assessed as G2/M phase cells at 1 mg after 48 hrs by FACS-based flow cytometry (reference value: 6.36%). The format is functional.
For assay [9], the system named is A549. Nature of the assay: Induction of cell cycle arrest in human A549 cells assessed as S phase cells at 10 mg after 48 hrs by FACS-based flow cytometry (reference value: 66.74%). The format is functional.
Assay [10] concerns A549. Put plainly: Induction of cell cycle arrest in human A549 cells assessed as S phase cells at 5 mg after 48 hrs by FACS-based flow cytometry (reference value: 66.74%). The class given is functional.
Assay [11] deals with A549. Put plainly: Induction of apoptosis in human A549 cells after 48 hrs by DNA fluorochrome Hoechst-staining based fluorescence microscopy. The format is functional, cell-based. The essentials: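 A549 seeded at 5 × 10^3 cells/well, treated at 0, 1, 5 and 10 µg/mL for 48 h. Monolayer fixed and stained with Hoechst 33258 for 20 min, washed with PBS, examined by fluorescence microscopy. Cells with condensed or fragmented, brightly stained nuclei scored apoptotic. Three independent experiments.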

In assay [12] the test system is A549. Nature of the assay: Antiproliferative activity against human A549 cells after 48 hrs by MTT assay. The format is functional, cell-based. The procedure, abridged:
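A549 seeded at 5 × 10^3 cells/well. Exposed to 0.06, 0.23, 0.94, 3.75, 15 or 60 μg/mL for 48 h, then medium replaced. MTT (5 mg/mL solution) added for 4 h at 37 °C, formazan dissolved in DMSO, absorbance at 570 nm. Viability expressed as % of untreated cells. Mean ± SD of three independent experiments.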

The test system of assay [13] is A549. Nature of the assay: Induction of cell cycle arrest in human A549 cells assessed as G2/M phase cells at 10 mg after 48 hrs by FACS-based flow cytometry (reference value: 6.36%). The format is functional.

As to `Cc1cccc(CSc2ccc3c(C)cc(=O)oc3c2)c1`, the concentration for 50% growth inhibition (GI50) (in the assay on KB; in the assay with DU-145; with A549 [1]; in assay [2]) was > 33.7 µM each time.
For `Cc1cc(=O)oc2cc(SCc3ccccn3)ccc12`, the GI50 (in the assay on KB; with DU-145; with A549 [1]; in assay [2]) was > 35.3 µM in each case.
In the case of `CC(C)Oc1ccc2c(=O)cc(C(C)Br)oc2c1CBr` (stereo not given), the 50% growth inhibitory concentration (GI50) in the assay with KB was 12.8 µM; in the assay with DU-145, 15.5 µM; in the assay on A549 [1] it was 12.8 µM; in assay [2], 11.4 µM.
For the molecule `COc1cc(CSc2ccc3c(C)cc(=O)oc3c2)c([N+](=O)[O-])cc1OC`, the GI50 (in the assay on KB; in the assay on DU-145; with A549 [1]; in assay [2]) was > 25.8 µM throughout.
Take `Cc1cc(=O)oc2cc(SC3CCOC3=O)ccc12` (stereo not given): the GI50 (in the assay on KB; in the assay on DU-145; with A549 [1]; in assay [2]) was > 36.2 µM throughout.
For the molecule `CCc1cc(=O)c2ccc(OCc3cccc(C#N)c3)c(C)c2o1`, the concentration for 50% growth inhibition (GI50) (in the assay with KB; in the assay with DU-145; with A549 [1]; in assay [2]) was > 31.3 µM throughout.
Regarding `COc1ccc(Br)c(CSc2ccc3c(C)cc(=O)oc3c2)c1`, the concentration for 50% growth inhibition (GI50) in the assay on KB was 16 µM; in the assay with DU-145, > 25.6 µM; with A549 [1], 15.3 µM; in assay [2], > 25.6 µM.
As for `Cc1cc(=O)oc2cc(Sc3cccc(Cl)n3)ccc12`, the concentration for 50% growth inhibition (GI50) is 0.92 µM in the assay on KB, 1.15 µM in the assay with DU-145, 2.11 µM in the assay with A549 [1] and 0.92 µM in assay [2]. The Activity in the assay on A549 [3] stood at 11.4%; with A549 [4], 5.02%; in the assay with A549 [5], 0.67%; with A549 [6], 88.98%; in the assay with A549 [7] it was 0.12%; with A549 [8], 83.58%. Further, the Activity is 16.03% in the assay with A549 [9]; 10.36% in the assay on A549 [10]; “Dose-dependent effect” in the assay with A549 [11]; “Dose-dependent effect” with A549 [12]; 83.86% in the assay on A549 [13].
As to `CCc1cc(=O)c2ccc(OCC(C)C)c(CBr)c2o1`, the GI50 (in the assay on KB; with DU-145; with A549 [1]; in assay [2]) was > 29.5 µM in each case.
Take `CCc1cc(=O)c2ccc(OCc3ccccc3)c(C)c2o1`: the GI50 was > 34 µM in the assay on KB, 27.7 µM in the assay on DU-145, > 34 µM in the assay on A549 [1] and 24.8 µM in assay [2].
On to `Cc1cc(=O)oc2cc(SCc3cccc(OC(F)(F)F)c3)ccc12`, for which the GI50 was found to be 14.8 µM in the assay on KB, 15.5 µM in the assay on DU-145, 17.4 µM in the assay with A549 [1] and 15.3 µM in assay [2].
On to `COc1cccc(CSc2ccc3c(C)cc(=O)oc3c2)c1`, for which the concentration for 50% growth inhibition (GI50) (in the assay on KB; in the assay on DU-145; in the assay on A549 [1]; in assay [2]) was > 32 µM each time.
As for `CCc1cc(=O)c2ccc(OCc3cccc(C)c3)c(C)c2o1`, the 50% growth inhibitory concentration (GI50) in the assay on KB was 28.6 µM; in the assay on DU-145 it was 24.1 µM; with A549 [1], 24.9 µM; in [2], 24.9 µM.
Consider `CC(C)COc1ccc2c(=O)cc(C(C)Br)oc2c1CBr` (stereo not given), for which the 50% growth inhibitory concentration (GI50) with KB was determined as 10.9 µM; in the assay on DU-145, 10.5 µM; in the assay with A549 [1], 8.71 µM; in assay [2] it was 9.45 µM.
The corresponding values for `CCc1oc2c(C)c(OCc3ccccc3)ccc2c(=O)c1Br` are > 26.8 µM, > 26.8 µM, > 26.8 µM and > 26.8 µM.
Turning to `CCc1oc2c(C)c(OC)ccc2c(=O)c1Br`, the 50% growth inhibitory concentration (GI50) in the assay with KB is > 33.6 µM; in the assay with DU-145, > 33.6 µM; with A549 [1], > 33.6 µM; in [2], 23.2 µM.
Consider `Cc1cc(=O)oc2cc(SCc3cccc(C#N)c3)ccc12`, for which the 50% growth inhibitory concentration (GI50) (in the assay on KB; in the assay on DU-145; in the assay on A549 [1]; in assay [2]) was > 32.5 µM each time.
As for `CC(=O)O[C@H]1C(=O)[C@@]2(C)[C@H]([C@H](OC(=O)c3ccccc3)[C@]3(O)C[C@H](OC(=O)[C@H](O)[C@@H](NC(=O)c4ccccc4)c4ccccc4)C(C)=C1C3(C)C)[C@]1(OC(C)=O)CO[C@@H]1C[C@@H]2O` [PACLITAXEL], the GI50 was 0.00412 µM in the assay on KB, 0.00386 µM in the assay with DU-145, 0.00546 µM in the assay with A549 [1] and > 1 µM in assay [2].
As to `CCOc1ccc2c(=O)cc(C(C)Br)oc2c1CBr` (stereo not given), the 50% growth inhibitory concentration (GI50) in the assay with KB came out at 15.6 µM; in the assay with DU-145 it was 20.9 µM; in the assay on A549 [1] it was 19.8 µM; in assay [2], 12.8 µM.
`CCc1cc(=O)c2ccc(Sc3cccc(Cl)[n+]3[O-])cc2o1`: the GI50 (in the assay with KB; with DU-145; with A549 [1]; in [2]) was > 30 µM each time.
In the case of `CCc1cc(=O)c2ccc(OCc3cccc(C(F)(F)F)c3)c(C)c2o1`, the 50% growth inhibitory concentration (GI50) (in the assay with KB; in the assay with DU-145; in the assay with A549 [1]; in assay [2]) was > 27.6 µM in each case.
In the case of `Cc1cc(=O)oc2cc(SCc3ccncc3)ccc12`, the GI50 (in the assay on KB; in the assay with DU-145; in the assay with A549 [1]; in assay [2]) was > 35.3 µM in each case.
On to `CCc1oc2c(C)c(OCc3cccc(C(F)(F)F)c3)ccc2c(=O)c1Br`, for which the GI50 (with KB; in the assay on DU-145; in the assay on A549 [1]; in [2]) was > 22.7 µM in each case.
For `CCc1oc2c(C)c(OC(C)C)ccc2c(=O)c1Br`, the 50% growth inhibitory concentration (GI50) with KB is 22.6 µM; in the assay with DU-145, > 30.8 µM; in the assay with A549 [1] it was > 30.8 µM; in assay [2] it was 5.84 µM.
Turning to `Cc1cc(=O)oc2cc(SCc3cccc(C(F)(F)F)c3)ccc12`, the GI50 (in the assay with KB; in the assay on DU-145; with A549 [1]; in [2]) was > 28.5 µM throughout.
As for `CCc1cc(=O)c2ccc(Sc3cccc(Cl)n3)c(C)c2o1`, the GI50 in the assay with KB is > 30.1 µM; in the assay with DU-145 it was > 30.1 µM; in the assay with A549 [1], > 30.1 µM; in [2], 23.9 µM.
Take `CCc1cc(=O)c2ccc(Sc3cccc(Cl)n3)cc2o1`: the GI50 (in the assay with KB; in the assay on DU-145; with A549 [1]; in assay [2]) was > 31.5 µM each time.
Turning to `Cc1cc(=O)oc2cc(SCc3cccnc3)ccc12`, the GI50 (in the assay with KB; with DU-145; in the assay on A549 [1]; in assay [2]) was > 35.3 µM each time.
With `CCOc1ccc2c(=O)cc(CC)oc2c1CBr`, the GI50 (in the assay on KB; in the assay on DU-145; in the assay on A549 [1]; in [2]) was > 32.1 µM each time.
In the case of `COc1cc(CSc2ccc3c(C)cc(=O)oc3c2)cc(OC)c1`, the GI50 (with KB; with DU-145; in the assay with A549 [1]; in assay [2]) was > 29.2 µM in each case.
As to `COc1ccc2c(=O)cc(C(C)Br)oc2c1CBr` (stereo not given), the GI50 in the assay with KB was 15.1 µM; with DU-145, > 26.6 µM; in the assay on A549 [1], > 26.6 µM; in assay [2] it was 17 µM.
Consider `CCc1cc(=O)c2ccc(OC)c(CBr)c2o1`, for which the GI50 (with KB; with DU-145; in the assay with A549 [1]; in [2]) was > 33.6 µM each time.
On to `CCc1cc(=O)c2ccc(OC(C)C)c(CBr)c2o1`, for which the GI50 (with KB; in the assay with DU-145; in the assay on A549 [1]; in assay [2]) was > 30.8 µM each time.
`CCc1cc(=O)c2ccc(Sc3cccc(Cl)[n+]3[O-])c(C)c2o1`: the GI50 (in the assay on KB; in the assay with DU-145; in the assay with A549 [1]; in assay [2]) was > 28.8 µM in each case.
For `Cc1cc(=O)oc2cc(Sc3cccc(Cl)[n+]3[O-])ccc12`, the 50% growth inhibitory concentration (GI50) was > 31.3 µM in the assay with KB, > 31.3 µM in the assay on DU-145, > 31.3 µM with A549 [1] and 24.5 µM in [2].
With `COC(=O)c1cccc(CSc2ccc3c(C)cc(=O)oc3c2)c1`, the GI50 in the assay on KB came out at 2.06 µM; in the assay with DU-145 it was 14.1 µM; in the assay with A549 [1], 7.7 µM; in assay [2], 5.41 µM.

(Values after ChEMBL document CHEMBL1944560, “Antitumor agents 292. Design, synthesis and pharmacological study of S- and O-substituted 7-mercapto- or hydroxy-coumarins and chromones as potent cytotoxic agents” (2012).)
